Assay results taken from ChEMBL document CHEMBL3580567 (J Med Chem, 2015).
Activity calls are given as the source filed them. The rule behind the calls is not given here.

Experiments:
[1] = Permeability of the compound at 100 ug/ml after 240 mins by PAMPA; format: physicochemical; details: 4 h
Outline: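 For PAMPA-BBB, the filter was coated with porcine brain lipid in dodecane (20 mg/mL). Donor compound was 100 µg/mL in PBS:ethanol 70:30, pH 7.4, and the acceptor held PBS:ethanol 70:30. Plates were incubated 240 min at 25 °C. Acceptor concentration was read by UV-Vis at five wavelengths in four wells, over at least three runs. Eleven quality-control standards were included.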

[2] = molecular target: Cannabinoid receptor 1 (Homo sapiens) (UniProt P21554); test: Binding affinity to CB1 receptor (unknown origin) at 10 uM
[3] = molecular target: T1, Peroxisome proliferator-activated receptor gamma (Homo sapiens) (UniProt P37231); test: Binding affinity to PPARgamma (unknown origin) at 10 uM
T1 sequence (whole entry): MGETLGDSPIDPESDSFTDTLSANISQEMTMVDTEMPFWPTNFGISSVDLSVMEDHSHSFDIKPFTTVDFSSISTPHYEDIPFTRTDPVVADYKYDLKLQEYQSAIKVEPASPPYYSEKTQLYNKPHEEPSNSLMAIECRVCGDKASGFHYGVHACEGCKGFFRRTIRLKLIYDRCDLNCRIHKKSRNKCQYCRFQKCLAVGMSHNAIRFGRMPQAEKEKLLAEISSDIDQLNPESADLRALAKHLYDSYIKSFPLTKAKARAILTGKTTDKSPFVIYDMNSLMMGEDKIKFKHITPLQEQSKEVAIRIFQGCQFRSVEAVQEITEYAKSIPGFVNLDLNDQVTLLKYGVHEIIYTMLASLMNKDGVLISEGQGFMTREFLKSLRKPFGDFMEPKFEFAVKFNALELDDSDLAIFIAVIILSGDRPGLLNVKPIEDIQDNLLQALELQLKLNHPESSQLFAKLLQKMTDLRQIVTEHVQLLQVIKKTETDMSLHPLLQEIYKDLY

[4] = molecular target: T2, Melatonin receptor type 1B (Homo sapiens, UniProt P49286); test: Agonist activity at human melatonin receptor-2 transfected in CHO cell membranes after 1 hr by GTPgammaS binding assay; format: functional
T2 sequence (P49286 whole entry): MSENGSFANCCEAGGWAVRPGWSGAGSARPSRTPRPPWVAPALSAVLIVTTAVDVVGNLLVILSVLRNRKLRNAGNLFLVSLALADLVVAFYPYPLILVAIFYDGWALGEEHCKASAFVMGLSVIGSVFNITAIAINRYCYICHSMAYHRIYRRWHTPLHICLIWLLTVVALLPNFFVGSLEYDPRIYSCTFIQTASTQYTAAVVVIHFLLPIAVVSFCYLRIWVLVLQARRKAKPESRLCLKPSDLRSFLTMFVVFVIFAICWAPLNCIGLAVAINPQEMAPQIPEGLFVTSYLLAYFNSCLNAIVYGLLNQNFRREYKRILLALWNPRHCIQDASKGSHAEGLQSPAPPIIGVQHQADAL

[5] = molecular target: Glycogen synthase kinase-3 beta (Homo sapiens) (UniProt P49841); test: Binding affinity to GSK-3beta receptor (unknown origin) at 10 uM
[6] = Induction of primary neuronal stem cell differentiation derived from subgranular zone of dentate gyrus of Wistar rat hippocampus assessed as upregulation of TuJ1 expression incubated for 7 days followed by 48 hrs incubation in presence of serum and absence of EGF by DAPI staining-based fluorescence microscopic analysis; format: functional, tissue-based; details: Primary neuron
Outline: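 Neurospheres came from the SGZ of the dentate gyrus of adult male Wistar rats (8-12 weeks). They were grown in DMEM/F12 with 10 ng/mL EGF, 10 ng/mL FGF and B27. After 3 days, cultures were treated with compounds for 7 days. They were then plated on poly-L-lysine coverslips for 48 h with serum and without growth factors. Cells were immunostained for TuJ1 and MAP-2 with DAPI nuclei. Positive cells were counted by fluorescence microscopy in five NS per condition over three independent experiments. Untreated cultures gave basal values.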

[7] = molecular target: T3, Melatonin receptor type 1A (Homo sapiens, UniProt P48039); test: Displacement of 2-[125I]-iodomelatonin from human melatonin receptor-1 transfected in CHO cell membranes after 120 mins
Homo sapiens = organism: Homo sapiens; test: Selectivity ratio of Ki for human melatonin receptor-1 to Ki for human melatonin receptor-2
[8] = molecular target: T4, Melatonin receptor type 1B (Homo sapiens) (UniProt P49286); test: Agonist activity at human melatonin receptor-2 transfected in CHO cell membranes after 1 hr by GTPgammaS binding assay relative to melatonin; format: functional
T4 sequence (whole entry): T2 sequence (P49286 whole entry)
Outline: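 CHO membranes (20 µg/mL) stably expressing human MT1 or MT2 in 20 mM HEPES pH 7.4, 100 mM NaCl, 3 µM GDP, 3 mM MgCl2, 20 µg/mL saponin. Incubated with 0.2 nM [35S]GTPγS for 1 h at rt, then filtered. Non-specific binding defined with 10 µM GTPγS. Seven concentrations in duplicate; EC50 and Emax fitted.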

[9] = molecular target: T5, 5-hydroxytryptamine receptor 1A (Homo sapiens) (UniProt P08908); test: Binding affinity to 5HT-1A receptor (unknown origin) at 10 uM
T5 sequence (whole entry): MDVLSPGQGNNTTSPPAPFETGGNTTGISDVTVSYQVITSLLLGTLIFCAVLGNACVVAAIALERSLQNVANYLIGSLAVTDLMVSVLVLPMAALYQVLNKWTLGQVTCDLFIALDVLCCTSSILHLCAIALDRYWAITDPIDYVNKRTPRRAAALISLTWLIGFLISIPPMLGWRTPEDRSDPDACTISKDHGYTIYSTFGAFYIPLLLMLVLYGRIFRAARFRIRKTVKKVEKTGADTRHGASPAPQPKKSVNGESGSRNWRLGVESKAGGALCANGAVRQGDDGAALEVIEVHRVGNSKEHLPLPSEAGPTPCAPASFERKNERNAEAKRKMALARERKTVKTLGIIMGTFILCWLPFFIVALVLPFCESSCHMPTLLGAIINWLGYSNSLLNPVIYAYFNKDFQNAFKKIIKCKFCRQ

[10] = molecular target: T2, Melatonin receptor type 1B; test: Agonist activity at human recombinant melatonin receptor-2 expressed in CHO cells assessed as decrease of cAMP level after 10 mins by HTRF assay; format: functional, cell-based
Outline: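 Functional agonist profiling was done by CEREP on cells expressing human recombinant MT receptors. MT1 was read by cellular dielectric spectroscopy and MT2 by homogeneous time-resolved fluorescence. The protocols are those on the company website.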

[11] = molecular target: T3, Melatonin receptor type 1A; test: Agonist activity at human melatonin receptor-1 transfected in CHO cell membranes after 1 hr by GTPgammaS binding assay; format: functional

T3 sequence (P48039 whole entry): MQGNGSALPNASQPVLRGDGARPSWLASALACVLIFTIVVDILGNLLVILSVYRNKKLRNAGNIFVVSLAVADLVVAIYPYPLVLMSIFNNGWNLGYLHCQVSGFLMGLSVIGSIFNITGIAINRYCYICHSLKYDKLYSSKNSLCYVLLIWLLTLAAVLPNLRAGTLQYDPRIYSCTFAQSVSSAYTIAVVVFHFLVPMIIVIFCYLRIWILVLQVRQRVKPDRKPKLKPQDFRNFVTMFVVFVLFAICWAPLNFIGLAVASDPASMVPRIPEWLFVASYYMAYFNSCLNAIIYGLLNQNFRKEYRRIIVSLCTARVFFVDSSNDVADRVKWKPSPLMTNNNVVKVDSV
Sequence of Cannabinoid receptor 1 (Homo sapiens) (P21554 whole entry): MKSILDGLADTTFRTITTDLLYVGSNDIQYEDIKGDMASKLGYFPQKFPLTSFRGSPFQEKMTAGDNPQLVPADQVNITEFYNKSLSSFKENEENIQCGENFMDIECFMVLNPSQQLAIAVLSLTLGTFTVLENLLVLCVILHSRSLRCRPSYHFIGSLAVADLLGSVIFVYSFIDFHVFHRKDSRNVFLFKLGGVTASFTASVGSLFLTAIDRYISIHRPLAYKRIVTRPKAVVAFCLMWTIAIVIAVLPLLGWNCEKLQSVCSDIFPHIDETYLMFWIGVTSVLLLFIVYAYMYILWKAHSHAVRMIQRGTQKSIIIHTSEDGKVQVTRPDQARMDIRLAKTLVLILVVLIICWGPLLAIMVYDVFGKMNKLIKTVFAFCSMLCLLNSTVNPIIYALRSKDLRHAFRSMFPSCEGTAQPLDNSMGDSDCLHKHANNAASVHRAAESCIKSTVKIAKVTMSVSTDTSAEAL
Sequence of Glycogen synthase kinase-3 beta (Homo sapiens) (P49841 whole entry, looked up): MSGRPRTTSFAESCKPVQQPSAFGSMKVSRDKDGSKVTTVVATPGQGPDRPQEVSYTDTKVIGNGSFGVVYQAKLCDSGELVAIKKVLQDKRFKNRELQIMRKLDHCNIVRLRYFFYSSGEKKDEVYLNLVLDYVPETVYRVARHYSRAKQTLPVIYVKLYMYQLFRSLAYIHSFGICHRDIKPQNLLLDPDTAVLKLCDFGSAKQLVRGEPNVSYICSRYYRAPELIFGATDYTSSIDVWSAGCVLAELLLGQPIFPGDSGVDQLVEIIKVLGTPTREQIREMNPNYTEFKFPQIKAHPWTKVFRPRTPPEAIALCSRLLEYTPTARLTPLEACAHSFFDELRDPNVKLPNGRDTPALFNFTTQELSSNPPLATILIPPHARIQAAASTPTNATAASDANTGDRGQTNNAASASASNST

## COc1ccc2[nH]cc(CCc3nnc(C)o3)c2c1
[1]
  permeability: permeable
[2]
  Activity: inactive
[3]
  Activity: inactive
[4]
  EC50: 881 nM
[5]
  Activity: inactive
[6]
  Activity: Dose-dependent effect
[7]
  Ki: 709 nM
Homo sapiens
  Ratio Ki: 3.6
[8]
  Emax: 32%
[9]
  Activity: inactive
[10]
  EC50: 1600 nM
[11]
  EC50: 961 nM
